V-ATPase pHluor: regulators of yeast V-ATPase proton pumping, primary screen, pHLuorin cytosolic pH fluorescence; S. cerevisiae; response, % at 10 µM; hit rate 0.37% among 350,000; in the data active = response mostly above about 7.3%, no sharp cut-off; inactive = mostly below about 5.4%; note: actives read high
Exocytosis inh: LAMP-1 surface exposure blockers, TALL-104 cells – cell-based, flow cytometry, MLPCN library, primary screen | hit rate 0.66% among 360,000 | AID 651702, 2012 | inhibition, % at 10 µM | TALL-104 LAMP-1 surface exposure; cells stimulated with thapsigargin and PMA;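 active = inhibition above about 55%, limit read from the data; inconclusive = no clear call, values can overlap the other calls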
ASAP1 GAP inh: inhibitors of human ASAP1 ArfGAP activity, primary screen, biochemical, fluorescence polarization. ASAP1-stimulated ARF1 GTP hydrolysis, GDP FP detection. inhibition, % at 16.5 µM. hit rate 0.19% among 360,000. AID 624377, 2012; in the data active = inhibition above about 25%
Target sequence (Q9ULH1 325-724 limits assumed): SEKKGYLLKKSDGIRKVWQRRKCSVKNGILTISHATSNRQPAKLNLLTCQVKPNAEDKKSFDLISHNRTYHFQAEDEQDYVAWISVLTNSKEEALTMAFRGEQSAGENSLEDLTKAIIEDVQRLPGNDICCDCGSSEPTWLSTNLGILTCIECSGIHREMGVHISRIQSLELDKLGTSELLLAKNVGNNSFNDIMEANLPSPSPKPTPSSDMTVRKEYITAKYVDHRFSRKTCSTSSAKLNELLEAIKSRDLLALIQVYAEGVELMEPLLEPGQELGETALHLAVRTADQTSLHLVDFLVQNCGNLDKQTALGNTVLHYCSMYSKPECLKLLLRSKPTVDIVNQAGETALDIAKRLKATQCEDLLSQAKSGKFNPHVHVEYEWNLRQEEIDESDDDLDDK
CendR NRP1 mod: modulators of CendR peptide binding to NRP-1, primary screen, biochemical, fluorescence polarization, uHTS | Neuropilin-1 (Homo sapiens), O14786 | FAM-RPARPAR peptide binding to NRP-1 | inhibition, % at 25 µM | hit rate 0.85% among 360,000;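 active = inhibition or corrected inhibition above about 18%, plus a signal ratio from 0.5 to 1.5, limit read from the data, passing the limit was not always enough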
ARFGAP1 inh: inhibitors of rat ARFGAP1 GAP activity, primary screen, biochemical, fluorescence polarization, GDP tracer; ADP-ribosylation factor GTPase-activating protein 1 (Rattus norvegicus), Q62848; Arfgap1-stimulated ARF1 GTP hydrolysis, GDP FP detection; inhibition, % at 16.5 µM; hit rate 0.26% among 360,000;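 active = inhibition above a per-plate limit, mean inhibition of low control wells plus 3 SD, cut at about 25% in these data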
Target sequence (Q62848 1-136 limits assumed): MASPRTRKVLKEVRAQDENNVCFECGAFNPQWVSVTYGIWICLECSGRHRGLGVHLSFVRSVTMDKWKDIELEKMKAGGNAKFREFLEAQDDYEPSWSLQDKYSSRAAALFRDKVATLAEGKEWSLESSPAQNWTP
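Material: rat Arfgap1 GAP domain (His6, aa 1-136), purified enzyme. Also added: human ARF1(Δ1-17)-GTP substrate. Compound dosing: 16.5 µM single point, 1.26% DMSO. Timing: enzyme reaction 120 min at 25 °C after 20 min preincubation. Signal: GDP detection by fluorescence polarization. Read-out basis: percent inhibition of GAP-stimulated GDP formation, scaled between DMSO and no-Arfgap1 medians.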
VATPase regulator: yeast V-ATPase proton pumping modulators, confirmation, S. cerevisiae, pH-sensitive GFP, second cherry-pick. shares compounds with V-ATPase pHluor. S. cerevisiae pHLuorin cytosolic pH, V-ATPase proton transport. response, % at 10 µM. hit rate 2% among 980. AID 602197, 2012; in the data active = response above about 24%
Of the large screens only hits and unclear results are named; the others gave an inactive call (follow-up assays come after a bar, where shown). Rows were chosen to be rich in hits. Some 2.2% of all compounds tested hit in one or more screens of this group.

Cc1ccc(/C=N/NC(=O)c2nnn(-c3nonc3N)c2CSc2ccccc2)s1	V-ATPase pHluor 8.1 | VATPase regulator inactive
CN(CC(=O)Nc1ccc(F)cc1)CC(=O)N1CCCCCC1	none
C=CCn1c(O)c(N=NC(=O)OCC)c2ccccc21	none | VATPase regulator inactive
CS(=O)(=O)c1cccc(OCCCN2CCC(C(O)(c3ccccc3)c3ccccc3)CC2)c1	none (no result: V-ATPase pHluor, Exocytosis inh, CendR NRP1 mod)
Cc1ccccc1C(=O)NC(=S)Nc1ccc(S(=O)(=O)N2CCOCC2)cc1	V-ATPase pHluor 9.5 | VATPase regulator inactive
Cc1nnc(SCc2nc3ccccc3s2)n1-c1ccccc1	V-ATPase pHluor 8.3 | VATPase regulator inactive
CC(=O)Nc1ccc(S(=O)(=O)N(C)CC(=O)Nc2cccc(S(=O)(=O)N3CCCC3)c2)cc1	none
CCCNS(=O)(=O)c1ccc2c(c1)n(C)c(=O)n2C	none
COC(=O)c1[nH]c2c(c1C)C(=O)CC(c1cccc(OC)c1)C2 (centres undefined)	V-ATPase pHluor 12.9 | VATPase regulator inactive
Cc1cccc(OCC(=O)N(Cc2ccccc2)c2c(N)n(Cc3ccccc3)c(=O)[nH]c2=O)c1	none
CCNS(=O)(=O)c1ccc(CCC(N)=O)cc1	none
CCCCCSc1nncc(=O)[nH]1	none
CN(CC(=O)NC1CCCCC1)S(=O)(=O)c1ccc(Cl)cc1	V-ATPase pHluor 10.8 | VATPase regulator inactive
COc1ccc(O)c(CN2CCC(n3nccc3NC(=O)c3ccccc3Cl)CC2)c1	V-ATPase pHluor 9.2 | VATPase regulator inactive
Cc1ccnc(Nc2nc(-c3ccc(O)cc3)cs2)c1	none
COc1cccc(OC)c1OCCCCn1cnc2ccccc2c1=O	none
CNC[C@H]1Oc2c(NS(=O)(=O)c3ccccc3)cccc2C(=O)N([C@H](C)CO)C[C@@H]1C	none
CN1CCCC(OC(=O)c2ccccc2F)C1 (centres undefined)	V-ATPase pHluor 9.4 | VATPase regulator inactive
C=CCN1C(=O)c2n[nH]c(COC)c2C1c1ccc(C)cc1 (centres undefined)	none (no result: V-ATPase pHluor, Exocytosis inh, CendR NRP1 mod)
O=C(N[C@@H](Cc1ccccc1)C(=O)NCCc1c[nH]c2ccccc12)c1ccco1	V-ATPase pHluor 12.9 | VATPase regulator inactive
CC1CCN(C(=O)Cn2cnc3c(cnn3C(C)(C)C)c2=O)CC1	V-ATPase pHluor 10.9 | VATPase regulator inactive
CCN(CC)S(=O)(=O)c1ccc(N2CCCC2)c(NC(=O)C2=NN(c3ccccc3)C(=O)CC2)c1	none
COc1ccc(NS(=O)(=O)c2ccc3c(c2)N(C(C)=O)CCS3)cc1	none
C=C(C)Cn1c(-c2ccccc2)nc2ccccc21	none
Cn1c(=O)c2cc(NC(=O)OCCF)ccc2n1Cc1cccc(C(F)(F)F)c1	none (no result: V-ATPase pHluor)
COc1ccccc1C(=O)OC1CCCN(C)C1 (centres undefined)	none
Cn1c2ccc(F)cc2c2nnc(SCC(=O)Nc3cccc(O)c3)nc21	V-ATPase pHluor 10.8 | VATPase regulator inactive
O=C1NC[C@H](CCCCN2C[C@H](Cc3ccccc3)N(CC3CCCCC3)C(=O)C2=O)N(CCc2ccccc2)C1=O	none (no result: V-ATPase pHluor)
CCOC(=O)C1(C(=O)OCC)NC(=O)CC1CC (centres undefined)	V-ATPase pHluor 12.0 | VATPase regulator inactive
COc1ccc2c(c1)[C@@]1(OCCC=C[C@H]1C)C(=O)N2Cc1ccc(F)cc1	none (no result: V-ATPase pHluor, Exocytosis inh, CendR NRP1 mod)
N#Cc1cccc(C(=O)OCC(=O)N2CCCc3ccccc32)c1	V-ATPase pHluor 9.2 | VATPase regulator inactive
CCOc1ccc2nc(N3CCC(C(=O)N4CCN(C(=O)c5ccco5)CC4)CC3)sc2c1	V-ATPase pHluor 11.8 (no result: ASAP1 GAP inh, ARFGAP1 inh) | VATPase regulator inactive
Cc1ccnc(NC(=O)C2CCN(S(=O)(=O)c3cccc(C(F)(F)F)c3)CC2)c1	none
CCn1nc(C)c(CNC(=O)c2cc(COc3ccc(C)nc3)on2)c1C	none
COc1ccccc1NC1=C(C)C(=O)CC1	none
O=C(CCSc1ccc(Cl)cc1)NC1CCCCC1	V-ATPase pHluor 12.7 | VATPase regulator inactive
CCOC(=O)COc1ccc2c(C#N)c3ccccn3c2c1	V-ATPase pHluor 9.6 | VATPase regulator inactive
OC[C@@H]1CN(Cc2ccc(F)cc2)C[C@H](n2cnc3c(NCc4ccc(F)cc4)ncnc32)O1	none (no result: V-ATPase pHluor)
CCOC(=O)C1C(C(=O)OC)=C(c2ccc(OC)cc2)c2ccc(OC)cc2N1S(=O)(=O)C(F)(F)F (centres undefined)	V-ATPase pHluor 8.0 (no result: ASAP1 GAP inh, ARFGAP1 inh) | VATPase regulator inactive
Cc1ccc(NC(=O)CCC2CC(C)(C)OC2=O)cc1 (centres undefined)	none
O=C(COc1ccc2ccccc2c1)Nc1nc2ccccc2[nH]1	V-ATPase pHluor 10.7 | VATPase regulator inactive
COc1ccc(N2C(=NC(=O)C3CCCCC3)SC3CS(=O)(=O)CC32)c(OC)c1 (centres undefined)	none
O=C1CCCCC1CCS(=O)(=O)NCc1ccccc1 (centres undefined)	none (no result: V-ATPase pHluor, Exocytosis inh, CendR NRP1 mod)
Cc1ccc(C(=O)CCC(=O)N2CCN(c3ccccc3O)CC2)cc1	V-ATPase pHluor 11.4 | VATPase regulator inactive
COc1cccc(S(=O)(=O)N(C)C[C@@H]2OCc3cnnn3CCCC(=O)N([C@H](C)CO)C[C@@H]2C)c1	V-ATPase pHluor 7.5 | VATPase regulator inactive
Cc1cc(Br)ccc1NC(=O)CN(C)C(=O)C1CCN(C(=O)c2ccc(F)cc2)CC1	V-ATPase pHluor 12.1 | VATPase regulator inactive
COc1ccc(Nc2nnc(-c3ccc4c(c3)OCO4)o2)cc1	none (no result: V-ATPase pHluor, Exocytosis inh, CendR NRP1 mod)
S=P(N1CC1)(N1CC1)N1CC1	none
Clc1cccc(/C=N/N2CCN(Cc3ccccc3)CC2)c1	V-ATPase pHluor 13.8 | VATPase regulator inactive
COc1cccc(-c2cnc3c(NC=O)cc(-c4ccc(S(C)(=O)=O)cc4)cn23)c1	none (no result: V-ATPase pHluor)
Cc1ccc(-c2nn3nnnc3c3ccccc23)cc1C	V-ATPase pHluor 7.7 | VATPase regulator inactive
O=c1[nH]c(CN2CCN(c3ccccc3O)CC2)nc2ccccc12	V-ATPase pHluor 14.3 | VATPase regulator inactive
CN(C)S(=O)(=O)c1ccc(C(=O)NCC(=O)Nc2ccc(F)c(F)c2)cc1	V-ATPase pHluor 7.0 | VATPase regulator inactive
COc1cc(C(=O)NCCOc2cccc3cccnc23)cc(OC)c1OC	V-ATPase pHluor 15.3 | VATPase regulator inactive
O=C(CSc1cccc[n+]1[O-])Nc1cc(S(=O)(=O)N2CCOCC2)ccc1Cl	none
CCCCS(=O)(=O)N1CCCc2nc(-c3ccc(Br)cc3)ccc21	none (no result: V-ATPase pHluor, Exocytosis inh, CendR NRP1 mod)

High-throughput results as filed in PubChem BioAssay.
